Experimental data: ChEMBL document CHEMBL1649560, “Beta-lactamase-mediated beta-lactam resistance in Campylobacter species: prevalence of Cj0299 (bla OXA-61) and evidence for a novel beta-Lactamase in C. jejuni” (2009)
In brackets after ≈: the same amount, converted by molar mass. One block for each compound: values may come before it.

Tests used:
Format in all cases: functional
[1] = system: Campylobacter jejuni; assay: Antibacterial activity against bla gene-negative and nitrocefin reaction-positive beta-lactamase harboring Campylobacter jejuni isolate P854 by NCCLS agar doubling dilution method
Method in brief: (§1)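 MICs of β-lactams by agar doubling dilution following the NCCLS (CLSI) Campylobacter Working Group procedure, with C. jejuni NCTC 11168 and C. coli NCTC 11366 as controls. Isolates were from UK poultry flocks. β-Lactamase status was set by Cj0299 PCR (281-bp amplimer) and by a nitrocefin colour change of sonicated lysate within 5 min, or within 30 min on repeat.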

[2] = system: Campylobacter coli; assay: Antibacterial activity against bla gene-positive and nitrocefin reaction-positive beta-lactamase harboring Campylobacter coli isolate P321 by NCCLS agar doubling dilution method; method in brief: as §1
[3] = system: Campylobacter jejuni; assay: Antibacterial activity against bla gene-positive and nitrocefin reaction-positive beta-lactamase harboring Campylobacter jejuni isolate P286 by NCCLS agar doubling dilution method
Method in brief: (§2)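 MICs by agar doubling dilution per the NCCLS (now CLSI) Campylobacter Working Group method. Isolates came from UK chicken flocks (feces, ceca or farm environment), 2000–2006. C. jejuni NCTC 11168 and C. coli NCTC 11366 served as control strains. The ampicillin resistance cutoff was 8 μg/ml; BSAC/CLSI Enterobacteriaceae guidelines were used for other agents.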

[4] = system: Campylobacter jejuni; assay: Antibacterial activity against bla gene-positive and nitrocefin reaction-negative beta-lactamase harboring Campylobacter jejuni isolate P1699 by NCCLS agar doubling dilution method; method in brief: as §1
[5] = system: Campylobacter jejuni; assay: Antibacterial activity against bla gene-positive and nitrocefin reaction-positive beta-lactamase harboring Campylobacter jejuni isolate P790 by NCCLS agar doubling dilution method; method in brief: as §2
[6] = system: Campylobacter jejuni; assay: Antibacterial activity against bla gene-positive and nitrocefin reaction-positive beta-lactamase harboring Campylobacter jejuni isolate P1093 by NCCLS agar doubling dilution method; method in brief: as §1
[7] = system: Campylobacter jejuni; assay: Antibacterial activity against bla gene-positive and nitrocefin reaction-positive beta-lactamase harboring Campylobacter jejuni isolate P338 by NCCLS agar doubling dilution method; method in brief: as §2
[8] = system: Campylobacter jejuni; assay: Antibacterial activity against bla gene-positive and nitrocefin reaction-positive beta-lactamase harboring Campylobacter jejuni isolate P1618 by NCCLS agar doubling dilution method; method in brief: as §1
[9] = system: Campylobacter jejuni; assay: Antibacterial activity against bla gene-negative and nitrocefin reaction-negative beta-lactamase harboring Campylobacter jejuni isolate P850 by NCCLS agar doubling dilution method; method in brief: as §1
[10] = system: Campylobacter coli; assay: Antibacterial activity against Campylobacter coli by NCCLS agar doubling dilution method
Method in brief: (§3)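 MICs by agar doubling dilution following the NCCLS (CLSI) Campylobacter Working Group procedure, applied to ampicillin- and amoxicillin-resistant isolates from UK chicken flocks (2000–2006). C. jejuni NCTC 11168 and C. coli NCTC 11366 served as control strains. Resistance was called at an ampicillin cutoff of 8 μg/ml. Other agents were judged against Enterobacteriaceae guidelines (BSAC, CLSI).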

[11] = system: Campylobacter jejuni; assay: Antibacterial activity against bla gene-negative and nitrocefin reaction-negative beta-lactamase harboring Campylobacter jejuni isolate P835 by NCCLS agar doubling dilution method; method in brief: as §1
[12] = system: Campylobacter jejuni; assay: Antibacterial activity against bla gene-positive and nitrocefin reaction-positive beta-lactamase harboring Campylobacter jejuni isolate P316 by NCCLS agar doubling dilution method; method in brief: as §2
[13] = system: Campylobacter coli; assay: Antibacterial activity against bla gene-positive and nitrocefin reaction-positive beta-lactamase harboring Campylobacter coli isolate P1826 by NCCLS agar doubling dilution method; method in brief: as §1
[14] = system: Campylobacter jejuni; assay: Antibacterial activity against bla gene-negative and nitrocefin reaction-negative beta-lactamase harboring Campylobacter jejuni isolate P1962 by NCCLS agar doubling dilution method; method in brief: as §1
[15] = system: Campylobacter jejuni; assay: Antibacterial activity against bla gene-positive and nitrocefin reaction-positive beta-lactamase harboring Campylobacter jejuni isolate P1730 by NCCLS agar doubling dilution method; method in brief: as §2
[16] = system: Campylobacter jejuni; assay: Antibacterial activity against Campylobacter jejuni by NCCLS agar doubling dilution method; method in brief: as §3
[17] = system: Campylobacter jejuni; assay: Antibacterial activity against bla gene-positive and nitrocefin reaction-positive beta-lactamase harboring Campylobacter jejuni isolate P305 by NCCLS agar doubling dilution method; method in brief: as §2
[18] = system: Campylobacter jejuni; assay: Antibacterial activity against bla gene-positive and nitrocefin reaction-positive beta-lactamase harboring Campylobacter jejuni isolate P1650 by NCCLS agar doubling dilution method; method in brief: as §1
[19] = system: Campylobacter coli; assay: Antibacterial activity against bla-positive and beta-lactamase-weakly positive Campylobacter coli isolate P1627 by NCCLS agar doubling dilution method; method in brief: as §2
[20] = system: Campylobacter jejuni; assay: Antibacterial activity against bla gene-negative and nitrocefin reaction-positive beta-lactamase harboring Campylobacter jejuni isolate P843 by NCCLS agar doubling dilution method; method in brief: as §1
[21] = system: Campylobacter jejuni; assay: Antibacterial activity against bla gene-positive and nitrocefin reaction-negative beta-lactamase harboring Campylobacter jejuni isolate P1698 by NCCLS agar doubling dilution method; method in brief: as §1
[22] = system: Campylobacter jejuni; assay: Antibacterial activity against bla gene-positive and nitrocefin reaction-negative beta-lactamase harboring Campylobacter jejuni NCTC 11168 by NCCLS agar doubling dilution method; method in brief: as §1
[23] = system: Campylobacter jejuni; assay: Antibacterial activity against bla gene-positive and nitrocefin reaction-positive beta-lactamase harboring Campylobacter jejuni isolate P285 by NCCLS agar doubling dilution method; method in brief: as §2
[24] = system: Campylobacter jejuni; assay: Antibacterial activity against Campylobacter jejuni isolate P338 harboring blaOXA-61::cat gene by NCCLS agar doubling dilution method
Method in brief: (§4)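 Agar doubling dilution MICs (NCCLS/CLSI Campylobacter Working Group method) against Cj0299-inactivated mutants. Mutants were made by transforming the C. jejuni isolate with pCI and selecting on Mueller-Hinton agar with 10 μg/ml chloramphenicol for 3–5 days. Chromosomal insertion was confirmed by PCR with Cj0299 and cat primers.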

[25] = system: Campylobacter jejuni; assay: Antibacterial activity against Campylobacter jejuni isolate P270 harboring blaOXA-61::cat gene by NCCLS agar doubling dilution method
[26] = system: Campylobacter jejuni; assay: Antibacterial activity against Campylobacter jejuni isolate P1093 harboring blaOXA-61::cat gene by NCCLS agar doubling dilution method; method in brief: as §4

Structure (SMILES): CC1(C)S[C@@H]2[C@H](NC(=O)[C@H](N)c3ccc(O)cc3)C(=O)N2[C@H]1C(=O)O [AMOXICILLIN]
- MIC [1]: 128 µg/mL (≈ 350 µM)
- MIC [2]: 64 µg/mL (≈ 175 µM)
- MIC [3]: 64 µg/mL (≈ 175 µM)
- MIC [4]: 64 µg/mL (≈ 175 µM)
- MIC [5]: 64 µg/mL (≈ 175 µM)
- MIC [6]: 64 µg/mL (≈ 175 µM)
- MIC [7]: 64 µg/mL (≈ 175 µM)
- MIC [8]: 64 µg/mL (≈ 175 µM)
- MIC [9]: 1 µg/mL (≈ 2.74 µM)
- MIC50 [10]: 128 µg/mL (≈ 350 µM)
- MIC90 [10]: > 128 µg/mL
- MIC [11]: 0.25 µg/mL (≈ 0.684 µM)
- MIC [12]: 32 µg/mL (≈ 87.6 µM)
- MIC [13]: 128 µg/mL (≈ 350 µM)
- MIC [14]: 2 µg/mL (≈ 5.47 µM)
- MIC [15]: 64 µg/mL (≈ 175 µM)
- MIC50 [16]: 64 µg/mL (≈ 175 µM)
- MIC90 [16]: 128 µg/mL (≈ 350 µM)
- MIC [17]: 64 µg/mL (≈ 175 µM)
- MIC [18]: 64 µg/mL (≈ 175 µM)
- MIC [19]: 8 µg/mL (≈ 21.9 µM)
- MIC [20]: 64 µg/mL (≈ 175 µM)
- MIC [21]: 128 µg/mL (≈ 350 µM)
- MIC [22]: 4 µg/mL (≈ 10.9 µM)
- MIC [23]: 64 µg/mL (≈ 175 µM)

Structure (SMILES): C[C@H]1[C@H](NC(=O)/C(=N\OC(C)(C)C(=O)O)c2csc(N)n2)C(=O)N1S(=O)(=O)O [AZTREONAM]
- MIC [1]: 4 µg/mL (≈ 9.19 µM)
- MIC [2]: > 128 µg/mL
- MIC [3]: > 128 µg/mL
- MIC [4]: < 1 µg/mL
- MIC [5]: > 128 µg/mL
- MIC [7]: 128 µg/mL (≈ 294 µM)
- MIC [8]: 64 µg/mL (≈ 147 µM)
- MIC [9]: > 32 µg/mL
- MIC50 [10]: 64 µg/mL (≈ 147 µM)
- MIC90 [10]: > 128 µg/mL
- MIC [11]: 128 µg/mL (≈ 294 µM)
- MIC [12]: > 128 µg/mL
- MIC [13]: 32 µg/mL (≈ 73.5 µM)
- MIC [14]: 4 µg/mL (≈ 9.19 µM)
- MIC [15]: 32 µg/mL (≈ 73.5 µM)
- MIC50 [16]: 64 µg/mL (≈ 147 µM)
- MIC90 [16]: > 128 µg/mL
- MIC [17]: > 128 µg/mL
- MIC [18]: 128 µg/mL (≈ 294 µM)
- MIC [19]: > 128 µg/mL
- MIC [20]: > 128 µg/mL
- MIC [21]: 128 µg/mL (≈ 294 µM)
- MIC [22]: 64 µg/mL (≈ 147 µM)
- MIC [23]: > 128 µg/mL

Structure (SMILES): CC1(C)S[C@@H]2[C@H](NC(=O)C(C(=O)O)c3ccccc3)C(=O)N2[C@H]1C(=O)O (some centres undefined) [CARBENICILLIN]
- MIC [1]: > 256 µg/mL
- MIC [2]: 256 µg/mL (≈ 677 µM)
- MIC [3]: 256 µg/mL (≈ 677 µM)
- MIC [4]: 64 µg/mL (≈ 169 µM)
- MIC [5]: 256 µg/mL (≈ 677 µM)
- MIC [6]: 256 µg/mL (≈ 677 µM)
- MIC [24]: 8 µg/mL (≈ 21.1 µM)
- MIC [7]: 128 µg/mL (≈ 338 µM)
- MIC [8]: 128 µg/mL (≈ 338 µM)
- MIC [9]: 256 µg/mL (≈ 677 µM)
- MIC50 [10]: 128 µg/mL (≈ 338 µM)
- MIC90 [10]: 256 µg/mL (≈ 677 µM)
- MIC [11]: 8 µg/mL (≈ 21.1 µM)
- MIC [12]: 128 µg/mL (≈ 338 µM)
- MIC [25]: 4 µg/mL (≈ 10.6 µM)
- MIC [13]: 128 µg/mL (≈ 338 µM)
- MIC [14]: < 16 µg/mL
- MIC [15]: 128 µg/mL (≈ 338 µM)
- MIC50 [16]: 128 µg/mL (≈ 338 µM)
- MIC90 [16]: 256 µg/mL (≈ 677 µM)
- MIC [17]: > 256 µg/mL
- MIC [18]: 64 µg/mL (≈ 169 µM)
- MIC [19]: 32 µg/mL (≈ 84.6 µM)
- MIC [20]: < 16 µg/mL
- MIC [26]: 16 µg/mL (≈ 42.3 µM)
- MIC [21]: 32 µg/mL (≈ 84.6 µM)
- MIC [22]: 16 µg/mL (≈ 42.3 µM)
- MIC [23]: 256 µg/mL (≈ 677 µM)

- MIC50 [10]: > 256 µg/mL
- MIC90 [10]: > 256 µg/mL
- MIC50 [16]: > 256 µg/mL
- MIC90 [16]: > 256 µg/mL
Structure (SMILES): Cn1nnnc1SCC1=C(C(=O)O)N2C(=O)[C@@H](NC(=O)[C@H](O)c3ccccc3)[C@H]2SC1 [CEFAMANDOLE]

Structure (SMILES): CO/N=C(\C(=O)N[C@@H]1C(=O)N2C(C(=O)O)=C(COC(C)=O)CS[C@H]12)c1csc(N)n1 [CEFOTAXIME]
- MIC [1]: 4 µg/mL (≈ 8.78 µM)
- MIC [2]: 4 µg/mL (≈ 8.78 µM)
- MIC [3]: 8 µg/mL (≈ 17.6 µM)
- MIC [4]: 4 µg/mL (≈ 8.78 µM)
- MIC [5]: 4 µg/mL (≈ 8.78 µM)
- MIC [6]: 8 µg/mL (≈ 17.6 µM)
- MIC [24]: 8 µg/mL (≈ 17.6 µM)
- MIC [7]: 8 µg/mL (≈ 17.6 µM)
- MIC [8]: 16 µg/mL (≈ 35.1 µM)
- MIC [9]: 8 µg/mL (≈ 17.6 µM)
- MIC50 [10]: 4 µg/mL (≈ 8.78 µM)
- MIC90 [10]: 8 µg/mL (≈ 17.6 µM)
- MIC [11]: 4 µg/mL (≈ 8.78 µM)
- MIC [12]: 4 µg/mL (≈ 8.78 µM)
- MIC [25]: 2 µg/mL (≈ 4.39 µM)
- MIC [13]: 2 µg/mL (≈ 4.39 µM)
- MIC [14]: 1 µg/mL (≈ 2.2 µM)
- MIC [15]: 4 µg/mL (≈ 8.78 µM)
- MIC50 [16]: 4 µg/mL (≈ 8.78 µM)
- MIC90 [16]: 8 µg/mL (≈ 17.6 µM)
- MIC [17]: 4 µg/mL (≈ 8.78 µM)
- MIC [18]: 4 µg/mL (≈ 8.78 µM)
- MIC [19]: 4 µg/mL (≈ 8.78 µM)
- MIC [20]: 4 µg/mL (≈ 8.78 µM)
- MIC [26]: 4 µg/mL (≈ 8.78 µM)
- MIC [21]: 4 µg/mL (≈ 8.78 µM)
- MIC [22]: 2 µg/mL (≈ 4.39 µM)
- MIC [23]: 8 µg/mL (≈ 17.6 µM)
